16 compounds from PubChem BioAssay can be followed below.

Assay [1] in a line: reducers of endogenous Her2 protein level, primary screen, SKBR3 breast tumor cells, AlphaScreen, ATP viability (AID 461;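 active = Her2 level under about 52% in both replicate screens, with viability over 70% of control, limit read from the data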;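 for Her2 level: lower value means less Her2 protein in the cells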;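 for viability: percent of carrier control wells set as 100% viability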). As to conditions: 18-24 h, measured here: SKBR3 viability, ATP luminescence, at 10 µM. For orientation: In Alpha technology, singlet oxygen from a donor bead excites a nearby acceptor bead.
In assay [2] the target is Receptor tyrosine-protein kinase erbB-2 (Homo sapiens) (UniProt P04626). Described as above. As to conditions: 18-24 h, at 10 µM, stronger effect = lower value.
A short description of assay [3]: SK-BR-3 cell growth inhibitors, pilot screen, 24 h, human (AID 572;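 active = viability at or below 10% of carrier control in both of two separate runs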;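 note: compound exposure lasted between 18 and 24 h rather than exactly 24 h; 100% = carrier-treated control wells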). As to conditions: SK-BR-3 viability, CellTiter-Glo luminescence, at 10 µM, stronger effect = lower value. Background: Cellular ATP, detected with luciferase, serves as a proxy for viable cell number.
A short description of assay [4]: HUVEC growth inhibition – cell-based, human, primary screen (AID 575;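 active = viability at or below 30% in both replicate assays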;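 note: 100% = median of untreated cell wells with 0.1% DMSO on each plate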). As to conditions: HUVEC proliferation, CellTiter-Glo luminescence, 72 h; at 10 µM; stronger effect = lower value. An outline of the steps:
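System – primary HUVEC, no more than 12 passages · Medium – Low-serum (2% FBS) EBM, supplemented · Times – 72 h exposure, 37 °C, 5% CO2, 30 min RT equilibration · Measured by – luminescent ATP assay · Read-out – % viability relative to median vehicle-well signal on each plate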

A short description of assay [5]: growth inhibitors of H69AR lung tumor, primary screen, human, duplicate replicates (AID 580;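 active = viability at or under a set limit in both replicates, limit being median viability minus 3 SD, cut at about 48% in these data, passing the limit was not always enough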;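 note: 100% = mean luminescence of untreated wells and 0% = no signal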). As to conditions: H69AR lung tumor cells viability, ATP luminescence, 72 h; at 10 µM; stronger effect = lower value.
Assay [6] in a line: reversal of MRP1-mediated doxorubicin resistance, pilot screen, H69AR cells, doxorubicin co-treatment (AID 601;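 active = viability loss from added drug above about 55%, and viability with drug at most 40%, in both replicates, limit read from the data, passing the limit was not always enough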). As to conditions: CellTiter-Glo, 72 h, at 10 µM; for differential viability (reversal): stronger effect = higher value.
A short description of assay [7]: 384-well plate pilot, post-Golgi transport modulator project, inhibition of yeast transport mutant growth (AID 636; in the data active = inhibition above about 31%). As to conditions: absorbance 615 nm, about 18 h, stronger effect = higher value.
A short description of assay [8]: growth suppression of yeast trafficking mutant, preliminary HTS, modulators of trafficking downstream of Golgi apparatus project, 1536-format plate, OD 615 nm (AID 637). As to conditions: yeast transport mutant growth, absorbance 615 nm, 18 h; stronger effect = higher value.
[9] abbreviates: H69AR cells + 2 uM doxorubicin, measured here: viability with 2 uM doxorubicin, stronger effect = lower value.
Setting [10] is: H69AR cells, compound alone cytotoxicity.

Usually viability stands for a read-out of living cells in per cent, often relative to untreated cells. What is called inhibition is the relative decrease from the control value, in per cent.

SMILES strings stand for the structures. The source made the active and inactive calls. Cut-off read from the data, not from the text of the source, unless noted: active = inhibition above about 30%; inactive = the rest.

Chain of Receptor tyrosine-protein kinase erbB-2 (Homo sapiens) (P04626 whole entry, looked up): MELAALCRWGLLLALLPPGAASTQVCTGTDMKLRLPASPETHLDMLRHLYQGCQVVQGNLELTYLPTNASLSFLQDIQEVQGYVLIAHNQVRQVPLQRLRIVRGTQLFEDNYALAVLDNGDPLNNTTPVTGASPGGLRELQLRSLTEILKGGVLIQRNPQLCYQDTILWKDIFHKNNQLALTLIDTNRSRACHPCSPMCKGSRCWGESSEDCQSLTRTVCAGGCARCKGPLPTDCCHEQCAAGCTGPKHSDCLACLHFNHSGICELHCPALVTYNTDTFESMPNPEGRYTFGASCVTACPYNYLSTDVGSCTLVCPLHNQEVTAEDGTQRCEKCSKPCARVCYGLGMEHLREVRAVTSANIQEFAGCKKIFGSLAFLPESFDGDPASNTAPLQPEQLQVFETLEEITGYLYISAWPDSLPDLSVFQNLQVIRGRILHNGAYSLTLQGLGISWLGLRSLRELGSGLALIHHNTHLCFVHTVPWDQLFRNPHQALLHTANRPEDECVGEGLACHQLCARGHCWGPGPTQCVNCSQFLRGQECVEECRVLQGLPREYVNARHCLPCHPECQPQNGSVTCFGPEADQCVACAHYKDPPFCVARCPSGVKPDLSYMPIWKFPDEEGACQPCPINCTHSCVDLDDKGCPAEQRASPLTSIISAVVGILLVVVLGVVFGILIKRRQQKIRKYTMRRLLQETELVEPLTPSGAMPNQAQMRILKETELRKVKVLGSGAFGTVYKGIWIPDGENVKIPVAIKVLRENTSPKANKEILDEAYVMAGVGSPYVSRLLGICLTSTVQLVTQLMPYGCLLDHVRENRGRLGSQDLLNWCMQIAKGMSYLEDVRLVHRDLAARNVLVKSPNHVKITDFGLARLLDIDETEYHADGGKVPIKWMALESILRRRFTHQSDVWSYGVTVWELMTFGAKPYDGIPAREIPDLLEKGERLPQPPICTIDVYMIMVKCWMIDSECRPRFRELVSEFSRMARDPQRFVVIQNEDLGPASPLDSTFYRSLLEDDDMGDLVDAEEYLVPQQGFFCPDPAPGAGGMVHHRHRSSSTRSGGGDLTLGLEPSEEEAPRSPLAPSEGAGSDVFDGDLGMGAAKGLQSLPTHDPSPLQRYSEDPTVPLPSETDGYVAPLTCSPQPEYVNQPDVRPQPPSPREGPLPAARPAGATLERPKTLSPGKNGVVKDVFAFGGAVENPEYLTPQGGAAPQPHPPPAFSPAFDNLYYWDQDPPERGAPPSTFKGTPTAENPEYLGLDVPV

For `Cn1c(=O)c2c(nc(NCCc3ccccc3)n2CC(=O)NCCc2ccccc2)n(C)c1=O`, the viability was 91% in assay [1]; 91% (inactive) in assay [3]; 99.9% (inactive) in assay [4]; 79% (inactive) in assay [5]; 70.2% in assay [6] (setting [9]); 79% in assay [6] (setting [10]). In addition, in assay [2], the Her2 level is 90.5% (inactive). Also, the differential viability (reversal) in assay [6] (H69AR cells + 2 uM doxorubicin) was 8.86% (inactive). Moreover, the inhibition is -1.05% (inactive) in assay [7] and 9.68% (inactive) in assay [8].

In the case of `O=C(O)CCC(=O)c1c[nH]c2ccccc12`, the viability in assay [1] is 88%; in assay [3] it was 88% (inactive); in assay [4], 88.4% (inactive); in assay [5], 95.6% (inactive); in assay [6] (setting [9]), 101%; in assay [6] (setting [10]), 95.6%. The Her2 level in assay [2] was 114% (inactive). Also, in assay [6] (H69AR cells + 2 uM doxorubicin), the differential viability (reversal) is -5.4% (inactive). The inhibition in assay [7] is 1.47% (inactive); in assay [8] it was -4.76% (inactive).

For the compound `COc1ccc(C(=O)N2CCN(c3nc4cc(C)ccc4cc3C#N)CC2)c(OC)c1`, the viability in assay [1] was 112%; in assay [3] it was 112% (inactive); in assay [4], 88.1% (inactive); in assay [5], 85.4% (inactive); in assay [6] (setting [9]) it was 94.5%; in assay [6] (setting [10]) it was 85.4%. For the same compound, the Her2 level in assay [2] was 98% (inactive). Moreover, the differential viability (reversal) in assay [6] (H69AR cells + 2 uM doxorubicin) was -9.04% (inactive). Also, the inhibition was -2.73% (inactive) in assay [7] and -1.75% (inactive) in assay [8].

Turning to `CCOc1ccccc1NC(=O)CSc1c(C)n[nH]c1C`, the viability in assay [1] is 90%; in assay [3], 90% (inactive); in assay [4], 109% (inactive); in assay [5] it was 113% (inactive); in assay [6] (setting [9]), 92.7%; in assay [6] (setting [10]), 113%. The Her2 level in assay [2] was 88% (inactive). Besides, in assay [6] (H69AR cells + 2 uM doxorubicin), the differential viability (reversal) is 19.8% (inactive). Besides, the inhibition in assay [7] is -3.07% (inactive); in assay [8], -3.71% (inactive).

Consider `O=C(c1ccco1)N1CCN(C(=O)C2CCN(S(=O)(=O)c3cccc4nsnc34)CC2)CC1`, for which the viability in assay [1] is 98.5%; in assay [3] it was 98.5% (inactive); in assay [4] it was 104% (inactive); in assay [5] it was 83.5% (inactive); in assay [6] (setting [9]), 75%; in assay [6] (setting [10]) it was 83.5%. Further, the Her2 level in assay [2] is 102% (inactive). Further, the differential viability (reversal) in assay [6] (H69AR cells + 2 uM doxorubicin) was 8.47% (inactive). For the same compound, the results for the inhibition in assay [7] and in assay [8] were -4.27% (inactive) and -1.48% (inactive), respectively.

On to `COC(=O)c1oc2ccc(Br)cc2c1NC(=O)CN1CCN(C)CC1`, for which the viability was 92.5% in assay [1]; 92.5% (inactive) in assay [3]; 101% (inactive) in assay [4]; 96.6% (inactive) in assay [5]; 80.3% in assay [6] (setting [9]); 96.6% in assay [6] (setting [10]). Also, in assay [2], the Her2 level was 100% (inactive). The differential viability (reversal) in assay [6] (H69AR cells + 2 uM doxorubicin) was 16.2% (inactive). The inhibition in assay [7] was 1.18% (inactive); in assay [8], 0.55% (inactive).

As to `COc1ccc(Br)cc1CNC(=O)C1CCCN(S(C)(=O)=O)C1` (stereo not given), the viability is 78% in assay [1]; 78% (inactive) in assay [3]; 94.7% (inactive) in assay [4]; 88.4% (inactive) in assay [5]; 82.2% in assay [6] (setting [9]); 88.4% in assay [6] (setting [10]). In addition, the Her2 level in assay [2] is 104% (inactive). Further, the differential viability (reversal) in assay [6] (H69AR cells + 2 uM doxorubicin) was 6.26% (inactive). The inhibition in assay [7] was 0.9% (inactive); in assay [8] it was 10.2% (inactive).

Turning to `O=c1oc2ccccc2n1CCc1ccccc1`, the viability in assay [1] is 109%; in assay [3] it was 109% (inactive); in assay [4], 84.6% (inactive); in assay [5], 93.7% (inactive); in assay [6] (setting [9]), 84.6%; in assay [6] (setting [10]) it was 93.7%. Also, in assay [2], the Her2 level was 97.5% (inactive). In addition, the differential viability (reversal) in assay [6] (H69AR cells + 2 uM doxorubicin) was 9.07% (inactive). Besides, the figures for the inhibition in assay [7] and in assay [8] were -5.92% (inactive) and 0.98% (inactive), respectively.

Take `Cc1ccccc1C(=O)NC1CCN(CC(=O)Nc2nccs2)CC1`: the viability is 92.5% in assay [1]; 92.5% (inactive) in assay [3]; 88.8% (inactive) in assay [4]; 97.8% (inactive) in assay [5]; 86.2% in assay [6] (setting [9]); 97.8% in assay [6] (setting [10]). Moreover, the Her2 level in assay [2] was 96% (inactive). Besides, the differential viability (reversal) in assay [6] (H69AR cells + 2 uM doxorubicin) was 11.6% (inactive). Also, the values for the inhibition in assay [7] and in assay [8] were -0.67% (inactive) and 5.08% (inactive), respectively.

As to `O=C(Nc1ccc(Cl)cc1)C1CC=CCC1C(=O)OCC(F)(F)C(F)F` (stereo not given), the viability in assay [1] was 93%; in assay [3] it was 93% (inactive); in assay [4], 103% (inactive); in assay [5], 94.6% (inactive); in assay [6] (setting [9]), 87.3%; in assay [6] (setting [10]), 94.6%. Also, the Her2 level in assay [2] is 92.5% (inactive). Further, the differential viability (reversal) in assay [6] (H69AR cells + 2 uM doxorubicin) is 7.29% (inactive). The inhibition in assay [7] is -6.89% (inactive); in assay [8] it was -3% (inactive).

As to `O=c1oc2ccccc2c2c1ncn2-c1ccccc1`, the viability in assay [1] is 100%; in assay [3] it was 100% (inactive); in assay [4], 90.4% (inactive); in assay [5], 89.1% (inactive); in assay [6] (setting [9]) it was 97.7%; in assay [6] (setting [10]) it was 89.1%. Also, in assay [2], the Her2 level is 96% (inactive). Besides, the differential viability (reversal) in assay [6] (H69AR cells + 2 uM doxorubicin) is -8.58% (inactive). Besides, the inhibition in assay [7] was 0.52% (inactive); in assay [8], -2.13% (inactive).

As for `CCOC(=O)CNS(=O)(=O)c1c(C)noc1C`, the viability in assay [1] is 110%; in assay [3], 110% (inactive); in assay [4] it was 70.6% (inactive); in assay [5] it was 107% (inactive); in assay [6] (setting [9]), 86.2%; in assay [6] (setting [10]), 107%. Further, the Her2 level in assay [2] is 104% (inactive). Besides, the differential viability (reversal) in assay [6] (H69AR cells + 2 uM doxorubicin) is 20.6% (inactive). The inhibition in assay [7] is -4.47% (inactive); in assay [8] it was 2.73% (inactive).

On to `Cc1ccc(C(=O)CCC2CCCC2=O)cc1` (stereo not given), for which the viability was 90.5% in assay [1]; 90.5% (inactive) in assay [3]; 111% (inactive) in assay [4]; 89% (inactive) in assay [5]; 88.4% in assay [6] (setting [9]); 89% in assay [6] (setting [10]). The Her2 level in assay [2] was 102% (inactive). Further, in assay [6] (H69AR cells + 2 uM doxorubicin), the differential viability (reversal) is 0.57% (inactive). Besides, the inhibition is -4.73% (inactive) in assay [7] and -2.67% (inactive) in assay [8].

For `Cc1ccc(-n2ncc3c(Nc4c(C)n(C)n(-c5ccccc5)c4=O)ncnc32)c(C)c1`, the viability is 99% in assay [1]; 99% (inactive) in assay [3]; 96.2% (inactive) in assay [4]; 92.3% (inactive) in assay [5]; 83.2% in assay [6] (setting [9]); 92.3% in assay [6] (setting [10]). Also, the Her2 level in assay [2] is 94.5% (inactive). For the same compound, the differential viability (reversal) in assay [6] (H69AR cells + 2 uM doxorubicin) was 9.15% (inactive). Further, the inhibition in assay [7] was -4.8% (inactive); in assay [8], 1.45% (inactive).

`O=C(NC1CCCCCC1)C1c2ccccc2C(=O)N1Cc1cccnc1` (stereo not given): the viability is 108% in assay [1]; 108% (inactive) in assay [3]; 74.3% (inactive) in assay [4]; 90.1% (inactive) in assay [5]; 103% in assay [6] (setting [9]); 90.1% in assay [6] (setting [10]). In addition, the Her2 level in assay [2] is 99.5% (inactive). Further, the differential viability (reversal) in assay [6] (H69AR cells + 2 uM doxorubicin) is -12.5% (inactive). Moreover, the inhibition in assay [7] was 0.13% (inactive); in assay [8] it was -7.3% (inactive).

With `O=C(CP(=O)(CO)CO)c1ccc(Cl)cc1`, the viability in assay [1] is 100%; in assay [3], 100% (inactive); in assay [4], 100% (inactive); in assay [5] it was 101% (inactive); in assay [6] (setting [9]) it was 92.3%; in assay [6] (setting [10]), 101%. For the same compound, the Her2 level in assay [2] was 95% (inactive). In addition, the differential viability (reversal) in assay [6] (H69AR cells + 2 uM doxorubicin) is 8.5% (inactive). The results for the inhibition in assay [7] and in assay [8] were -0.26% (inactive) and -2.18% (inactive), respectively.
